Published values of several laboratories.
Protocols differ between the studies behind these lines.
PI4KA: Phosphatidylinositol 4-kinase alpha (PI4KA, Homo sapiens, UniProt P42356)
DRD4: D(4) dopamine receptor (DRD4, Homo sapiens, UniProt P21917)
ABHD6: Monoacylglycerol lipase ABHD6 (ABHD6, Homo sapiens, UniProt Q9BV23)
HTR5A: 5-hydroxytryptamine receptor 5A (HTR5A, Homo sapiens, UniProt P47898)

| SMILES | target | test | system | setting | inhibition |
| --- | --- | --- | --- | --- | --- |
| CS(=O)(=O)Nc1cccc(-c2csc(NC(=O)CSc3nc4nccnc4c(=O)n3CCc3ccccc3)n2)c1 | PI4KA | enzyme activity, inhibitor | – | 10 µM | 5% |
| CCN1CCN(Cc2ccc(NC(=O)c3ccc(C)c(Oc4ccnc5[nH]ccc45)c3)cc2C(F)(F)F)CC1 | PI4KA | target engagement in cells, inhibitor, chemoproteomics | Huh-7 | 10 µM | -10.4% |
| N#Cc1cc(Cn2c(N3CCCC3)nc3ccccc32)ccc1F | DRD4 | ligand displacement | – | 10 µM | -0.93% |
| O=C(Oc1nsnc1N1CCC(Cc2ccccc2)CC1)N1CCCCC1 | ABHD6 | enzyme activity, inhibitor, fluorescence | – | 1 µM, lysate | 15% |
| O=C(CSc1nc2nccnc2c(=O)n1CCc1ccccc1)Nc1ccccc1 | PI4KA | enzyme activity, inhibitor | – | 10 µM | < 20% |
| CCCNc1nc2ccccc2n1Cc1ccc(Cl)cc1 | DRD4 | ligand displacement | – | 10 µM | 2.14% |
| O=C(Oc1nsnc1N1CCC(c2ccccc2)CC1)N1CCCCC1 | ABHD6 | enzyme activity, inhibitor, fluorescence | – | 1 µM, lysate | 41% |
| Cn1cnc(Br)c1C1=CN(c2ncnc3[nH]cnc23)CCS1 | Mitogen-activated protein kinase kinase kinase 19 (MAP3K19, Homo sapiens, UniProt Q56UN5) | enzyme activity, inhibitor, radiometric | – | 50 nM | 29.5% |
| COc1cc2c3c(c1OC)-c1cc4c(cc1CC3N(CC1CC1)CC2c1ccccc1)OCO4 (stereo not shown) | HTR5A | ligand displacement, radioligand | – | 10 µM | -18.2% |
| O=C(CSc1nc2nccnc2c(=O)n1CCc1ccccc1)Nc1nccs1 | PI4KA | enzyme activity, inhibitor | – | 10 µM | -5% |
| CN(C)C1CCN(CC#Cc2nn(C3CCCC3)c3nc(NCc4ccccc4)ncc23)C1 (stereo not shown) | Protein kinase C iota type (PRKCI, Homo sapiens, UniProt P41743) | enzyme activity, inhibitor, FRET | – | 1 µM | 5% |
| CCN(CC)c1ccc(C2Nc3ccc(C(=O)c4ccccc4)cc3NC3=C2C(=O)CC(C)(C)C3)cc1 (stereo not shown) | HTR5A | ligand displacement, radioligand | – | 10 µM | 85% |
| O=C(Nc1ccc(S(=O)(=O)N2CCC(Cl)CC2)cc1)c1ccc([N+](=O)[O-])o1 | DRD4 | ligand displacement, radioligand | – | 10 µM | 1% |
